Source: PubChem BioAssay
Apaf1 activ = human Apaf-1 activation; O14727; Apaf-1 apoptosome caspase-3 activation, DEVD-Rh110 fluorescence; stronger effect = lower value; activity change, negative = activation, % at 20 µM; 0.31% of 330,000 active; AID 489031;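 active = activity change at or below -40% at 20 µM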
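system = biochemical Apaf-1 apoptosome reconstitution | buffer or medium = 20 mM HEPES pH 7.5 with CHAPS, BSA | also added = dATP and cytochrome c as apoptosome triggers, (Z-DEVD)2-Rh110 substrate | incubation = 30 min compound preincubation and 50 min reaction, both room temperature | measured by = fluorescence, 540 nm emission, 480 nm excitation | read-out basis = Caspase-3 cleavage activity downstream of Apaf-1 activation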
Rh110 act interf = counter-screen for Apaf-1 activators: fluorescence interference; 980 tested, under 10 active; AID 504616; fluorescence interference (activity change), % at 20 µM, hits read low; Rh110 fluorescence interference, quenched caspase reaction, Ex480/Em540; shares compounds with Apaf1 activ;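 active = mean activity change at or below -40% when tested at 20 µM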
Apaf-1 act conf2 = confirmation of human Apaf-1 activators. activity change, negative = activation, % at 20 µM. 5% of 980 active. shares compounds with Apaf1 activ. reconstituted apoptosome caspase-3 activity, DEVD-Rh110 fluorescence; stronger effect = lower value. AID 504617;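 active = mean activity change at or below -40%, meaning activation of 40% or more, at 20 µM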
Fluor interf act = shows fluorescence interference in the Apaf-1 activator assay format; shares compounds with Apaf1 activ; fluorescence interference counterscreen; EC50, µM; 55 tested, under 10 active; call rule not given here
Large screens that a line does not name were inactive (follow-up assays come after a bar, where shown). Not all results are given here.

O=C(Nc1nnc(S(=O)(=O)N2CCOCC2)s1)c1ccccc1Br	Apaf1 activ -95.4 | Rh110 act interf inactive | Apaf-1 act conf2 inactive
CC(=O)C(C(C)=O)C1(O)C(=O)c2ccccc2C1=O	none
C=CCN(CC=C)C(=S)Nc1ccc2nsnc2c1	none
CCCCCCCc1ccc(C2NC(=S)NC3=C2C(=O)c2ccccc23)cc1 (centres undefined)	none
Cc1c(C(=O)N2CCOCC2)c(S(=O)(=O)Nc2cccc(Br)c2)c(C)n1C	Apaf1 activ -43.6 | Rh110 act interf inactive | Apaf-1 act conf2 inactive
CCOC(=O)c1[nH]c(=O)c2ccccc2c1O	none
CC(C)COC(=O)c1nnsc1NC(=O)Nc1ccccc1	Apaf1 activ -63 | Rh110 act interf inactive | Apaf-1 act conf2 inactive
CCOc1cc(N(CC)CC)ccc1/C=C(/C#N)c1nc2ccccc2[nH]1	Apaf1 activ -46.0 | Rh110 act interf inactive | Apaf-1 act conf2 inactive
Cc1cc2cc(CNC(=O)c3ccc(S(=O)(=O)N(C)C)cc3)ccc2n1C	none
CC1CCCCC1NC(=O)Cn1nnc2ccccc2c1=O (centres undefined)	Apaf1 activ -197.9 | Rh110 act interf inactive | Apaf-1 act conf2 inactive
Cc1ccc(-c2noc(CCC(=O)N3CCN(c4cccc(C(F)(F)F)c4)CC3)n2)cc1	none
NC1=NC[C@H](CC2CCCCC2)N1CCc1cc(C(F)(F)F)cc(C(F)(F)F)c1	none
C#CCOCCOCCOCCNc1nc(N2CCN(C(=O)CCCCCCCCCCNC(=O)[C@H]([C@@H](C)CC)n3cc(CCCCN=C(N)N)nn3)CC2)nc(N2CCN(C(=O)CCCCCCCCCCNC(=O)[C@@H]([C@H](C)O)n3cc(C)nn3)CC2)n1	none
CCOc1ccc(NS(=O)(=O)c2cc(C(=O)NCCCN3CCOCC3)ccc2C)cc1	none
CCOC(=O)c1c(-c2ccc(-c3ccccc3)cc2)csc1NC(=O)CNCCN(C)C	none
CCOC(=O)N1CCC(NC(=O)CN2C(=O)CSc3ncccc32)CC1	none
Cc1ccc2[nH]c(=O)c(C(c3nnnn3CC3CCCO3)N3CCc4ccccc4C3)cc2c1 (centres undefined)	none
COc1ccc(C(=O)/C=C/N(C)C)cc1OC	Apaf1 activ -107 | Rh110 act interf inactive | Apaf-1 act conf2 inactive
CCN(CC(=O)NCc1cccs1)C(=O)CCCOc1ccc(C(C)(C)C)cc1	none
O=C(NCCCn1ccnc1)c1cn(Cc2ccc(F)cc2)nn1	Apaf1 activ -41.0 | Rh110 act interf inactive | Apaf-1 act conf2 inactive
COc1ccc(CC(=O)NNS(=O)(=O)c2ccc([N+](=O)[O-])cc2)cc1OC	Apaf1 activ -479.1 | Rh110 act interf inactive | Apaf-1 act conf2 inactive
Oc1ccc(/C=N/Nc2cc(N3CCCC3)nc(N3CCCC3)n2)cc1	none
OC(COc1c(Cl)cc(Cl)cc1Cl)CN1CCCCC1 (centres undefined)	Apaf1 activ -88.1 | Rh110 act interf inactive | Apaf-1 act conf2 inactive
CCCCCCCCCCCCCCCC[N+](C)(C)CC	none
Cc1ccc(C)c(-n2ccnc2SCC(=O)O)c1	Apaf1 activ -464.7 | Rh110 act interf inactive | Apaf-1 act conf2 inactive
C#CCOCCOCCOCCNc1nc(N2CCN(C(=O)Cn3cc(CCCCN)nn3)CC2)nc(N2CCN(C(=O)[C@H](CCCCN)n3cc(CCCC)nn3)CC2)n1	none
Nc1ccc(C(=O)N/N=C/c2cccc(Oc3ccccc3)c2)cc1	Apaf1 activ -64 | Rh110 act interf inactive | Apaf-1 act conf2 inactive
Cc1cc(C)c(S(=O)(=O)Nc2ccc3c4c(cccc24)CC3)c(C)c1	none
Cc1ccc(-c2nn3c(C)nnc3c3ccccc23)cc1S(=O)(=O)NCc1ccccc1	none
Cc1cc(OCc2nn[nH]n2)c2c(C)c(Cc3ccccc3)c(=O)oc2c1	Apaf1 activ -45.1 | Rh110 act interf inactive | Apaf-1 act conf2 inactive
COc1ccc(-n2nc3ccc(N)cc3n2)cc1Cl	none
C=C(C)C(=O)Nc1cccc(C2=NOC3(C2)C[C@@H](C(N)=O)N(C(=O)/C(C)=C/C)C3)c1 (some centres undefined)	Apaf1 activ -288 | Rh110 act interf inactive | Apaf-1 act conf2 -120 | Fluor interf act inactive
CC1CN(C(=O)c2cccc(S(=O)(=O)NCc3ccccc3)c2)CC(C)O1 (centres undefined)	none
Fc1ccc(NC(=S)Nc2cccc3ccccc23)cc1F	none
C#CCOCCOCCOCCNc1nc(N2CCN(C(=O)CCCCCCCCCCNC(=O)[C@@H](CCC(=O)O)n3cc(CCCCCN)nn3)CC2)nc(N2CCN(C(=O)CCCCCCCCCCNC(=O)[C@H](CO)n3cc(CCCCCN)nn3)CC2)n1	none
OC(CNCC1CCCO1)Cn1c2ccc(Cl)cc2c2cc(Cl)ccc21 (centres undefined)	none
COC(=O)CCC(=O)OC1(C)C(=O)C2=CN(C3CCCC3)C(c3ccc(OC)cc3)=CC2=C(Br)C1=O (centres undefined)	none
O=P(CCCCCCCCCP(=O)(c1ccccc1)c1ccccc1)(c1ccccc1)c1ccccc1	none
Cc1ccc(C)c(NC(=S)NC(NC(=O)OCc2ccccc2)C(Cl)(Cl)Cl)c1 (centres undefined)	Apaf1 activ -41.5 | Rh110 act interf inactive | Apaf-1 act conf2 inactive
CC(=O)c1cc(F)c(N2CCN(CCC#N)CC2)cc1C	Apaf1 activ -455.8 | Rh110 act interf inactive | Apaf-1 act conf2 inactive
CC(=O)Nc1cccc(NC(=S)Nc2cccc3ccccc23)c1	none
CCCCCCCCCCn1c2c(c(=N)c3c1CCC3)CCC2	none
O=C(O)C1CCCN(S(=O)(=O)c2ccc(-c3ccc(=O)[nH]n3)s2)C1 (centres undefined)	Apaf1 activ -350.5 | Rh110 act interf inactive | Apaf-1 act conf2 inactive
Cc1ccc(O)c(CNc2cccc3cccnc23)c1	none
CCCCCCCCCCCCCCCC[n+]1ccc(C(N)=O)cc1	none
CC1(OC(=O)C2CCCC2)C(=O)C=C2C=C(c3ccsc3)N(CCCCO)C=C2C1=O (centres undefined)	none
O=C(NCCc1ccccc1)c1ccccc1SCC(=O)N1CCCC1	none
CN(C(=S)Nc1ccc(SC(F)F)cc1)c1ccc(O)cc1	none
COC(=O)CCC(=O)OC1(C)C(=O)C2=CN(C(CO)CO)C(c3ccc(OC)cc3)=CC2=C(Br)C1=O (centres undefined)	none
COc1cc(/C=C2\SC(=O)N(c3cccc(Cl)c3)C2=O)cc([N+](=O)[O-])c1O	Apaf1 activ -142 | Rh110 act interf inactive | Apaf-1 act conf2 -132 | Fluor interf act inactive
COc1ccc(S(=O)(=O)N2CCCCCC2)cc1C(=O)N(C)CCOc1ccccc1	none
COc1ccc(-c2nc(-c3ccccc3)nc(N3CCN(C)CC3)c2C#N)cc1	none
O=C(Nc1ccc(N2CCCC2)cc1)C(Cl)c1ccccc1 (centres undefined)	none
CCOc1cccc(N(C(=O)C2COc3ccccc3O2)C(C(=O)NC2CCCCC2)c2ccc(O)cc2)c1 (centres undefined)	none
CC/C(=C(/CC)c1ccc(O)cc1)c1ccc(O)cc1	Apaf1 activ -151
Cc1sc2ncn(CC(=O)NCCCC(=O)N3CCN(c4ccccc4)CC3)c(=O)c2c1C	Apaf1 activ -313 | Rh110 act interf inactive | Apaf-1 act conf2 inactive
